The values below come from ChEMBL document CHEMBL4138312 (J Med Chem, 2018).

Data set [1] deals with T1, Tyrosine-protein kinase JAK1 (Homo sapiens, UniProt P23458). In words: Inhibition of cytoplasmic recombinant human GST-tagged JAK1 (886 to 1154 residues) expressed in insect cells using FITC-C6-KKHTDDGYMPMSPGVA-NH as substrate after 10 mins by caliper assay. The method, boiled down: (§1)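 Biochemical kinase inhibition IC50 measured at 5 mM ATP. Values are the geometric mean of at least two independent experiments.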

For data set [2], the target named is T2, Tyrosine-protein kinase JAK3 (Homo sapiens, UniProt P52333).
T2 sequence (P52333 whole entry): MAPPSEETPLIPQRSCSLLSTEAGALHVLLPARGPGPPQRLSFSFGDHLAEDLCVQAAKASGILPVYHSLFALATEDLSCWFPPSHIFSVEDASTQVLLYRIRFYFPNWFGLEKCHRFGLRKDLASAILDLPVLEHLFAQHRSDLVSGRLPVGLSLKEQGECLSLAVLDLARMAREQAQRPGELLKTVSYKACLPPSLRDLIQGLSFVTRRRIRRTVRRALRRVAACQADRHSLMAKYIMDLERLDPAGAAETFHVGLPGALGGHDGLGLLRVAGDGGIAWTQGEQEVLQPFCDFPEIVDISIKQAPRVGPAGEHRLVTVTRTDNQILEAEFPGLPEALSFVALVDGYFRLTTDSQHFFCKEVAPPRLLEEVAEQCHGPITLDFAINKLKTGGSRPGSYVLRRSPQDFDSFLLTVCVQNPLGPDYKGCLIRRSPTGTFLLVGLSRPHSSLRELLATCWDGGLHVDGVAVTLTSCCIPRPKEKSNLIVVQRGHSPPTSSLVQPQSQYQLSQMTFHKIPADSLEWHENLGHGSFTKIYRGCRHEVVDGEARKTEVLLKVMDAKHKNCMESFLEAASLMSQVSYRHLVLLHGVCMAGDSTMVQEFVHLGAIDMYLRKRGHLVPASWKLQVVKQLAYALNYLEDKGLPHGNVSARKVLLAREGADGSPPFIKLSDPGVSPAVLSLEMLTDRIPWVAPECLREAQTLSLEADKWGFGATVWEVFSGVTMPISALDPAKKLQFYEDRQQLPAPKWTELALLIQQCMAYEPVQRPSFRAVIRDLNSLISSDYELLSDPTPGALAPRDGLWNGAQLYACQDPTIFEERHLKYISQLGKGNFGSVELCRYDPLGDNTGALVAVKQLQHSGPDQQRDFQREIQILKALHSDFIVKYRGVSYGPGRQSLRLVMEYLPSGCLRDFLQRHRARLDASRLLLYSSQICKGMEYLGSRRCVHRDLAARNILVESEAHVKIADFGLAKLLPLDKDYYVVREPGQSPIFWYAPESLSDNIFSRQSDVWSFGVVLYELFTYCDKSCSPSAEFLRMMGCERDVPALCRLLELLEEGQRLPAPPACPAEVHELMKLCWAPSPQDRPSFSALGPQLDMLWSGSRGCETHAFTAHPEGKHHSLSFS
In words: Inhibition of recombinant human JAK3 (781 to 1124 residues) expressed in insect cells using 5FAM-GEEPLYWSFPAKKK-NH2 as substrate after 10 mins by caliper assay. The procedure, abridged:
as §1

For data set [3], the target named is Tyrosine-protein kinase JAK2 (Homo sapiens, UniProt O60674). The data set is described as follows: Inhibition of recombinant human JAK2 (831 to 1132 residues) expressed in insect cells using 5FAM-GEEPLYWSFPAKKK-NH2 as substrate after 10 mins by caliper assay. The method, boiled down: as §1
The nature of data set [4]: Octanol-water partition coefficient, log D of the compound in sodium phosphate buffer at pH 7.4 after 5 hrs by shake-flask assay. The data set is classed as physicochemical.
The species entered for another data set is Homo sapiens. The data set is described as follows: Selectivity ratio of IC50 for recombinant human JAK2 (831 to 1132 residues) expressed in insect cell to IC50 for cytoplasmic recombinant human GST-tagged JAK1 (886 to 1154 residues) expressed in baculovirus. The procedure, abridged:
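Biochemical IC50s measured against JAK1 and JAK2 at 5 mM ATP. Each IC50 is the geometric mean of at least two independent experiments. The ratio is the JAK2 IC50 divided by the JAK1 IC50.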

Data set [5] addresses T1, Tyrosine-protein kinase JAK1. The data set is described as follows: Inhibition of JAK1 in human NCI-H1975 cells assessed as reduction in STAT3 phosphorylation after 1 hr by ELISA. The data set is classed as cell-based. The method, boiled down: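 Cellular mode-of-action assay in NCI-H1975 cells, read as inhibition of STAT3 phosphorylation. EC50 was derived.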
(An ELISA detects its analyte on a solid surface through an enzyme-linked reagent.)

A short description of data set [6]: Intrinsic clearance in human liver microsomes. The data set is classed as ADME, microsome. The following applies: read-out: CLH. On the technique in general: Liver microsomes are a subcellular fraction often used to study metabolism.
The next data set concerns A549. In words: Antiproliferative activity against human A549 cells after 48 hrs by Alamar Blue based assay. In kind it is functional. The following applies: A549, 48 h. The method, boiled down:
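Antiproliferation assay in A549 cells, reported as GI50.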
(In general: Alamar Blue is a resazurin reagent that responds to reducing activity.)

The target in data set [7] is Non-receptor tyrosine-protein kinase TYK2 (Homo sapiens, UniProt P29597). The data set is described as follows: Inhibition of recombinant human N-terminal GST-tagged TYK2 (871 to 1187 residues) expressed in baculovirus expression system using 5FAM-GEEPLYWSFPAKKK-NH2 as substrate after 10 mins by caliper assay. The procedure, abridged:
as §1

A value given as a limit tells only on which side of the number the result lay.

T1 sequence (P23458 whole entry, the tested form may be a part): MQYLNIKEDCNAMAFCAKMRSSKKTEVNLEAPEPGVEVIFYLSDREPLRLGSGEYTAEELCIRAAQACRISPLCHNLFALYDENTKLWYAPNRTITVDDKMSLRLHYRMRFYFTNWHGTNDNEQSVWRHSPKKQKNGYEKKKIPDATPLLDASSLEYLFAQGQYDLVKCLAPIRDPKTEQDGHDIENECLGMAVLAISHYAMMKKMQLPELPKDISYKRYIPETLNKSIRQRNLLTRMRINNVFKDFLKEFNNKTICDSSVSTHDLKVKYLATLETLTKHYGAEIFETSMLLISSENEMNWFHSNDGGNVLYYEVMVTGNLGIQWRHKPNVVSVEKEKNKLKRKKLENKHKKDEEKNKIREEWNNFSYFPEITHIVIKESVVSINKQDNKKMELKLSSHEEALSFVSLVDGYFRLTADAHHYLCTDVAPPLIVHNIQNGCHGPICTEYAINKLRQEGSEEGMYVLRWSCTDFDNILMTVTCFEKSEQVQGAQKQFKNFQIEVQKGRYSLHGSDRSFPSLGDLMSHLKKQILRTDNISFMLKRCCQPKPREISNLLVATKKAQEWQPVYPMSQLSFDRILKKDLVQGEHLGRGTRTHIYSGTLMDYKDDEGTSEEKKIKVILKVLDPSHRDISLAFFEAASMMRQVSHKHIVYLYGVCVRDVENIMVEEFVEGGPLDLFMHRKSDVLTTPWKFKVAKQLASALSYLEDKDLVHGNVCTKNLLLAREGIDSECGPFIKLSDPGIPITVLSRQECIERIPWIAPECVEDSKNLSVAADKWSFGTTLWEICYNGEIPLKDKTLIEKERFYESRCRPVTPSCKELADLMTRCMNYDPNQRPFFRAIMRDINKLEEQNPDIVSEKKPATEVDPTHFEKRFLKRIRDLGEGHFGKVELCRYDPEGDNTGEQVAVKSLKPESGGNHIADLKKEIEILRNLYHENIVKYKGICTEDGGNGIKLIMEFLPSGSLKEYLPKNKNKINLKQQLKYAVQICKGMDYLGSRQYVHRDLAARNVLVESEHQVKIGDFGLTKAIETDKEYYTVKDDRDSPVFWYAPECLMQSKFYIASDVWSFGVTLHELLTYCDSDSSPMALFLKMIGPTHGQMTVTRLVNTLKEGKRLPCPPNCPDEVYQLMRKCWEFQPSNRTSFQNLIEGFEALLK
Chain of Tyrosine-protein kinase JAK2 (O60674 whole entry, the tested form may be a part): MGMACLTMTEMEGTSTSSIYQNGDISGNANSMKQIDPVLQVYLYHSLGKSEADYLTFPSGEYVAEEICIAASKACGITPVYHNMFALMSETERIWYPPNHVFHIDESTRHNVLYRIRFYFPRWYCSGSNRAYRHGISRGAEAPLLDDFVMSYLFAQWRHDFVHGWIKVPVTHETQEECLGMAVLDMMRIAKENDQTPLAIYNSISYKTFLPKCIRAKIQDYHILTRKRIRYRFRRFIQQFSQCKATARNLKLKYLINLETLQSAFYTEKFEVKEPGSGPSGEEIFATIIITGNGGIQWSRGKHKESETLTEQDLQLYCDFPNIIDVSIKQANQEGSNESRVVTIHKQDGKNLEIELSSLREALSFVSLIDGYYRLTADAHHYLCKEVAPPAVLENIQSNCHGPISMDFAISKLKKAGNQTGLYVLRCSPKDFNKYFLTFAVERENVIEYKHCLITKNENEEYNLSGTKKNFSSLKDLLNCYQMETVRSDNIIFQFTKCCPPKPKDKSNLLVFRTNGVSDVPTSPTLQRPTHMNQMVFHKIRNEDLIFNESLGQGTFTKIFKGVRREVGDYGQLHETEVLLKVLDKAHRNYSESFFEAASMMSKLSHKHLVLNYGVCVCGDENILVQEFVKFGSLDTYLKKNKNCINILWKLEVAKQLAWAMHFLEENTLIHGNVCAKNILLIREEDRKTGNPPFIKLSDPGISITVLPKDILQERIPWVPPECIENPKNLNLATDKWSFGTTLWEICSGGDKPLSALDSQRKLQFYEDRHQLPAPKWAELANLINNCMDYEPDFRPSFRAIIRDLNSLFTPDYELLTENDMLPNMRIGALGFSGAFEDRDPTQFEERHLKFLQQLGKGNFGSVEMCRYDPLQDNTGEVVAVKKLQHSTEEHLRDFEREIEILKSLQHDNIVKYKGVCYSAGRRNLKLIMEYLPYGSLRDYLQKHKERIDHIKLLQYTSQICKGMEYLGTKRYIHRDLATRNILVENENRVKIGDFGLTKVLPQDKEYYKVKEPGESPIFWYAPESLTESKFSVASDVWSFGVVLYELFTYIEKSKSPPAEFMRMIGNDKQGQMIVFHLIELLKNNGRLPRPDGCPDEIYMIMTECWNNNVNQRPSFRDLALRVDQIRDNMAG
Chain of Non-receptor tyrosine-protein kinase TYK2 (P29597 whole entry, the tested form may be a part): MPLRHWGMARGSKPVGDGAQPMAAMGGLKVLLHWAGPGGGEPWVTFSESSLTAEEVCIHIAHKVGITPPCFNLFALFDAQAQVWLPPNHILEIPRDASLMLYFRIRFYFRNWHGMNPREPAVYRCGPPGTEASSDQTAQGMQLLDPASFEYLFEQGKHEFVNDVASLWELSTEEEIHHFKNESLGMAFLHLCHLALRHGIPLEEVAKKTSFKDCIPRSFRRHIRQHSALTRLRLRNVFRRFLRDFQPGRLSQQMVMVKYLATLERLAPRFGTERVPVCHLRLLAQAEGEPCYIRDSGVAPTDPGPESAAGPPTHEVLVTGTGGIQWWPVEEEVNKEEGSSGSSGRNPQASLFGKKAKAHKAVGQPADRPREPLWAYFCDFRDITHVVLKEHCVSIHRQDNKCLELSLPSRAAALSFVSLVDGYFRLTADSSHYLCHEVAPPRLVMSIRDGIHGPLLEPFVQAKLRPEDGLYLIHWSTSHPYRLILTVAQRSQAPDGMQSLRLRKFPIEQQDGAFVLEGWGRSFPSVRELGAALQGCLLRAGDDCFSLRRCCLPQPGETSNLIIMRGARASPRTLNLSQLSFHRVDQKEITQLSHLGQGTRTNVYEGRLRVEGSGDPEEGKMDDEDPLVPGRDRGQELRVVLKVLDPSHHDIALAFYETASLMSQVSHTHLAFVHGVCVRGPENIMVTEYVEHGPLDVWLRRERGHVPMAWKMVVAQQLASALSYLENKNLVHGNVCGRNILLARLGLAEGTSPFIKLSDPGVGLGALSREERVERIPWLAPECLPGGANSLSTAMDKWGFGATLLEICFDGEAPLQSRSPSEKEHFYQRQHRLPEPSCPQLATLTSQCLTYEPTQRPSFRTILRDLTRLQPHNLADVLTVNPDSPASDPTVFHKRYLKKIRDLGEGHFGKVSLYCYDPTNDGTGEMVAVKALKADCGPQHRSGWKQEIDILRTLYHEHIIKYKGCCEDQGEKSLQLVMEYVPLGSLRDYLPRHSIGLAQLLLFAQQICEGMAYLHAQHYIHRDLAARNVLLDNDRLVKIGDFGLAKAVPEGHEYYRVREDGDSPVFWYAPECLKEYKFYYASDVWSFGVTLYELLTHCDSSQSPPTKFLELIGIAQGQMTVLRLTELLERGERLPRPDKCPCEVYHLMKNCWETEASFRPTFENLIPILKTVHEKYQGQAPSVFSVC

For `CN1CCN(c2cc(Nc3ncc(F)c(Nc4cccc(CO)c4)n3)cc(S(C)(=O)=O)c2)CC1`, the IC50 (commonly the point on the concentration scale where inhibition reaches its midpoint) in data set [1] is 42 nM; in data set [2], over 30000 nM; in data set [3], 6410 nM. For the same compound, the logD (usually lipophilicity at a set pH, counting ionised and neutral species) at 5 h in data set [4] is 1.84. The Ratio IC50 in the data set filed under Homo sapiens came out at 150.
With `Cc1cnc(Nc2cc(N3CCN(C)CC3)cc(S(C)(=O)=O)c2)nc1Nc1cccc(CO)c1`, the values for the IC50 in data set [1], in [2] and in data set [3] were under 3 nM, over 30000 nM and 929 nM, respectively. Besides, the EC50 (usually the concentration at which the effect is half-maximal) in [5] is 99 nM. Also, in data set [6], the microsomal CLint was 59.5 µL/min/mg. In data set [4], the logD at 5 h is 1.74. Moreover, the Ratio IC50 in the data set filed under Homo sapiens was over 309.
On to `CN1CCN(c2cc(Nc3nccc(Nc4ccc(F)c(Cl)c4F)n3)cc(S(C)(=O)=O)c2)CC1`, for which the figures for the IC50 in data set [1], in [2] and in [3] were under 3 nM, 464 nM and 36 nM, respectively. Besides, the Ratio IC50 in the data set listed under Homo sapiens was over 10.
In the case of `Cc1cnc(Nc2cc(N3C[C@@H]4C[C@H]3CN4C)cnc2F)nc1Nc1cccc(CO)c1`, the figures for the IC50 in [1], in [2] and in [3] were 40 nM, over 30000 nM and over 30000 nM, respectively. Besides, halving of growth with A549 (GI50) required 253 nM. For the same compound, in data set [5], the EC50 came to 68 nM.
For the compound `Cc1cnc(Nc2cc(N3C[C@@H]4C[C@H]3CN4C)cc(C(F)F)c2F)nc1Nc1cccc(CO)c1`, the IC50 in data set [1] is 55 nM; in [2], over 30000 nM; in data set [3], over 30000 nM. For the same compound, the EC50 in data set [5] turned out to be 26 nM.
Regarding `COCCN1CCN(c2cc(Nc3ncc(C)c(Nc4cccc(CO)c4)n3)cc(S(C)(=O)=O)c2)CC1`, the IC50 in data set [1] is 12 nM; in data set [2], over 30000 nM; in data set [3], 1030 nM. Further, in data set [5], the EC50 is 189 nM. The same compound came in with a logD at 5 h in data set [4] of 1.9.
For `Cc1cnc(Nc2cc(N3CCOCC3)cc(S(C)(=O)=O)c2)nc1Nc1cccc(CO)c1`, the values for the IC50 in data set [1], in [2] and in data set [3] were 13 nM, over 30000 nM and 417 nM, respectively. In the data set listed under Homo sapiens, the Ratio IC50 came to 32.
For `CN1CCN(c2cc(Nc3ncc(Cl)c(Nc4cccc(CO)c4)n3)cc(S(C)(=O)=O)c2)CC1`, the IC50 is under 3 nM in data set [1], 12600 nM in [2] and 722 nM in data set [3]. The same compound registered a logD at 5 h in data set [4] of 2.16. For the same compound, the Ratio IC50 in the data set filed under Homo sapiens was over 240.
On to `CN1CCN(c2cc(Nc3nccc(Nc4cccc(CO)c4)n3)cc(S(C)(=O)=O)c2)CC1`, for which the IC50 in [1] was 3 to 100 nM; in data set [2], over 30000 nM; in data set [3], 13900 nM. For the same compound, the logD at 5 h in [4] is 1.75. Further, in the data set filed under Homo sapiens, the Ratio IC50 was determined as 140.
In the case of `Cc1cnc(Nc2cc(N3C[C@@H]4C[C@H]3CN4C)cnc2F)nc1N[C@H](C)C(C)C`, the IC50 was 26 nM in data set [1], 24700 nM in data set [7] and over 30000 nM in [3]. Further, in data set [5], the EC50 was found to be 50 nM.
For the compound `CN1CCN(c2cc(Nc3ncc(Br)c(Nc4cccc(CO)c4)n3)cc(S(C)(=O)=O)c2)CC1`, the IC50 in data set [1] was under 3 nM; in data set [2] it was 6540 nM; in data set [3], 363 nM. Besides, the logD at 5 h in data set [4] worked out at 2.43. Moreover, the Ratio IC50 in the data set filed under Homo sapiens is over 120.
With `Cc1cnc(Nc2cccc(N3CCN(C)CC3)c2)nc1Nc1cccc(CO)c1`, the IC50 in data set [1] came to 55 nM; in data set [2], 20300 nM; in data set [3] it was 357 nM. For the same compound, in the data set listed under Homo sapiens, the Ratio IC50 was 6.5.
As to `Cc1cnc(Nc2cc(C(F)F)cc(N3C[C@@H]4C[C@H]3CN4C)c2)nc1Nc1cccc(CO)c1`, the IC50 in data set [1] stood at 16 nM; in data set [2], 18100 nM; in data set [3], 376 nM. Moreover, the concentration for a half-maximal effect (EC50) in data set [5] was 37 nM.
`Cc1cnc(Nc2cc(N3CCOCC3)cc(N3CCOCC3)c2)nc1Nc1cccc(CO)c1`: the figures for the IC50 in data set [1], in data set [2] and in [3] were 4 nM, 371 nM and under 3 nM, respectively. Further, in the data set listed under Homo sapiens, the Ratio IC50 is under 0.75.
Turning to `Cc1cnc(Nc2cc(N3C[C@@H]4C[C@H]3CN4C)ccc2F)nc1Nc1cccc(CO)c1`, the IC50 in [1] was 117 nM; in data set [2] it was over 30000 nM; in [3], over 30000 nM. Moreover, the EC50 in data set [5] worked out at 101 nM.
Consider `Cc1cnc(Nc2cc(N3C[C@@H](C)N[C@@H](C)C3)cc(S(C)(=O)=O)c2)nc1Nc1cccc(CO)c1`, for which the IC50 in [1] is 5 nM; in data set [2], over 30000 nM; in data set [3] it was 996 nM. For the same compound, the EC50 in data set [5] is 325 nM. The logD at 5 h in data set [4] was 1.24.
Regarding `Cc1cnc(Nc2cc(N3CCNCC3)cc(S(C)(=O)=O)c2)nc1Nc1cccc(CO)c1`, the IC50 was under 3 nM in [1], over 30000 nM in data set [2] and 951 nM in [3]. For the same compound, the 50% effective concentration (EC50) in data set [5] was 496 nM. In data set [4], this compound returned a logD at 5 h of 1.09.
For `Cc1cnc(Nc2cc(N3CCN(CCO)CC3)cc(S(C)(=O)=O)c2)nc1Nc1cccc(CO)c1`, the results for the IC50 in data set [1], in [2] and in [3] were 6 nM, over 30000 nM and 817 nM, respectively. For the same compound, the concentration for a half-maximal effect (EC50) in [5] was over 3000 nM. This compound also returned a logD at 5 h in [4] of 1.29.
Take `CCC(CC)Nc1nc(Nc2cc(N3C[C@@H]4C[C@H]3CN4C)cnc2F)ncc1C`: the IC50 in data set [1] is 29 nM; in [2], over 30000 nM; in data set [7], over 30000 nM; in data set [3], over 30000 nM. In addition, in the data set with A549, the GI50 (usually the concentration at which growth is held to half of that of the control) was over 10000 nM. For the same compound, the EC50 in [5] came to 44 nM.
`Cc1cnc(Nc2cc(N3C[C@@H]4C[C@H]3CN4C)cc(S(C)(=O)=O)c2)nc1Nc1cccc(CO)c1`: the results for the IC50 in data set [1], in data set [2] and in data set [3] were under 3 nM, over 27900 nM and 1180 nM, respectively. In [5], the EC50 stood at 92 nM. In addition, in data set [6], the microsomal CLint came to 7.32 µL/min/mg. The same compound returned a logD at 5 h in [4] of 0.82.
As for `CC(=O)N1CCN(c2cc(Nc3ncc(C)c(Nc4cccc(CO)c4)n3)cc(S(C)(=O)=O)c2)CC1`, the results for the IC50 in data set [1], in [2] and in data set [3] were 10 nM, 24600 nM and 347 nM, respectively. The EC50 in data set [5] was over 3000 nM. In addition, the logD at 5 h in data set [4] is 1.74.
